ChEMBL document CHEMBL1221207, “Expanding the promiscuity of a natural-product glycosyltransferase by directed evolution” (Nat Chem Biol, 2007)
Positions count from the first letter of the chain named.

What was measured:
[1] = target: T1, Oleandomycin glycosyltransferase (Streptomyces antibioticus) (UniProt Q53685); assay: Activity at Streptomyces antibioticus wild-type OleD assessed as as rate of glucoside formation measured as nanomoles of product formed per minute per mg of enzyme
T1 sequence (whole entry): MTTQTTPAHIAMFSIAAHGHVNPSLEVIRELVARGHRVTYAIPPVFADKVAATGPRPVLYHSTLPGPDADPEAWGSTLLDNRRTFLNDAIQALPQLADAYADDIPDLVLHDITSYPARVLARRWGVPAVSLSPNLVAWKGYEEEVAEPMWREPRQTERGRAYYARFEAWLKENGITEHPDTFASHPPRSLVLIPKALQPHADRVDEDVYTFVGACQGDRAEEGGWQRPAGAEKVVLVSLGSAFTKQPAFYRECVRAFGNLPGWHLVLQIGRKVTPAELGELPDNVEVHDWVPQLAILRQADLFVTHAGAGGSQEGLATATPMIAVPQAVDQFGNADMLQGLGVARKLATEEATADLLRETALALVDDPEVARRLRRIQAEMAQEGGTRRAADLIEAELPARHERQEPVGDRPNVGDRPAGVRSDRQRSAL

[2] = test system: T2, Oleandomycin glycosyltransferase (Streptomyces antibioticus), Q53685 [P67T,S132F,A242V]; assay: Activity of Streptomyces antibioticus OleD P67T/S132F/A242V mutant assessed as as rate of glucoside formation measured as nanomoles of product formed per minute per mg of enzyme
T2 sequence (whole entry): T1 sequence (whole entry) with P67T, S132F, A242V

[3] = test system: T2, Oleandomycin glycosyltransferase (Streptomyces antibioticus), Q53685 [P67T,S132F,A242V]; assay: Activity of Streptomyces antibioticus OleD P67T/S132F/A242V mutant assessed as conversion rate of compound to produce glucoside 3 using NDP sugar UDP-glucose after 3 hrs by HPLC
How it was run: (§1)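 End-point donor-specificity assay with purified OleD enzyme. Percentage conversion was read after 3 h. Quenched reactions were run by reverse-phase C18 HPLC with a 10–90% CH3CN gradient in 0.1% formic acid/H2O over 20 min at 1 ml min–1, with detection at 254 nm. Products were identified by LC-MS, by comparison to standards where available, and by fluorescence.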

[4] = test system: T2, Oleandomycin glycosyltransferase (Streptomyces antibioticus), Q53685 [P67T,S132F,A242V]; assay: Activity of Streptomyces antibioticus OleD P67T/S132F/A242V mutant assessed as conversion rate of compound to produce glucoside 3 using NDP sugar donor UDP-4-amino-6-deoxy-glucose after 3 hrs by HPLC; how it was run: as §1
[5] = test system: T2, Oleandomycin glycosyltransferase (Streptomyces antibioticus), Q53685 [P67T,S132F,A242V]; assay: Activity of Streptomyces antibioticus OleD P67T/S132F/A242V mutant assessed as conversion rate of compound to produce glucoside 3 using NDP sugar donor UDP-3-amino-6-deoxy-glucose after 3 hrs by HPLC; how it was run: as §1
[6] = test system: T2, Oleandomycin glycosyltransferase (Streptomyces antibioticus), Q53685 [P67T,S132F,A242V]; assay: Activity of Streptomyces antibioticus OleD P67T/S132F/A242V mutant assessed as conversion rate of compound to produce glucoside 3 using NDP sugar donor UDP-2-amino-glucose after 3 hrs by HPLC; how it was run: as §1
[7] = test system: T3, Oleandomycin glycosyltransferase (Streptomyces antibioticus), Q53685 [P67T]; assay: Activity of Streptomyces antibioticus OleD P67T mutant assessed as conversion rate of compound to produce glucoside 3 using NDP sugar donor UDP-6-deoxy-glucose after 3 hrs by HPLC; how it was run: as §1
T3 sequence (whole entry): T1 sequence (whole entry) with P67T

[8] = test system: T4, Oleandomycin glycosyltransferase (Streptomyces antibioticus), Q53685 [S132F]; assay: Activity of Streptomyces antibioticus OleD S132F mutant assessed as conversion rate of compound to produce glucoside 3 using NDP sugar donor UDP-glucose after 3 hrs by HPLC; how it was run: as §1
T4 sequence (whole entry): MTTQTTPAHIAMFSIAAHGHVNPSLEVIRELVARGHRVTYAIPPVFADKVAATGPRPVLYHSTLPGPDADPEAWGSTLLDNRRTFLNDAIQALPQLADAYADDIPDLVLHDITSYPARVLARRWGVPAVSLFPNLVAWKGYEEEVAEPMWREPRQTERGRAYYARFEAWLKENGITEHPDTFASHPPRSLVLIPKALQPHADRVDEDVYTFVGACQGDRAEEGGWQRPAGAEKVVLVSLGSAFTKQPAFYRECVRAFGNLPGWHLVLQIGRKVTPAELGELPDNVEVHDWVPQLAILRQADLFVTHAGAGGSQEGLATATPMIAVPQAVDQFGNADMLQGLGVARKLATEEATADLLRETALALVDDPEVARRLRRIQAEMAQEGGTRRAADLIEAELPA

[9] = test system: T5, Oleandomycin glycosyltransferase (Streptomyces antibioticus), Q53685 [A242V]; assay: Activity of Streptomyces antibioticus OleD A242V mutant assessed as conversion rate of compound to produce glucoside 3 using NDP sugar donor UDP-6-azido-glucose after 3 hrs by HPLC; how it was run: as §1
T5 sequence (whole entry): T1 sequence (whole entry) with A242V

Cc1cc(=O)oc2cc(O)ccc12
Activity [1]: 2.5 nmol/min | Activity [2]: 84 nmol/min | Activity [3]: 96.4% | Activity [4]: 47% | Activity [5]: 4% | Activity [6]: 24% | Activity [7]: 11% | Activity [8]: 48% | Activity [9]: 2%
